Measurements: ChEMBL document CHEMBL3097997, “Synthesis and anticancer activities of thieno[3,2-d]pyrimidines as novel HDAC inhibitors” (Bioorg Med Chem, 2014)

Tests used:
MCF7 = experiment: Antiproliferative activity against human MCF7 cells after 72 hrs by MTT assay; type: functional, cell-based; details: MCF7, 72 h
HeLa = experiment: Antiproliferative activity against human HeLa cells after 72 hrs by MTT assay; type: functional, cell-based
HCT-116 [1] = experiment: Antiproliferative activity against human HCT116 cells after 72 hrs by MTT assay; type: functional, cell-based; details: HCT-116, 72 h
Histone deacetylase = experiment: Inhibition of HDAC in human HeLa cell nuclear extract using fluor de Lys as substrate after 15 mins by fluorimetric analysis; type: protein assay
Procedure, shortened: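 Fluorimetric HDAC kit assay: HeLa nuclear extract (15 μL) combined with 10 μL of 5× compound, then 25 μL fluorogenic substrate added; deacetylation ran 15 min at room temperature and was stopped with TSA-containing developer. Fluorescence read after a further 15 min at excitation 360 nm, emission 460 nm.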

[2] = biological target: Histone deacetylase (Homo sapiens) (UniProt Q13547+O15379+Q9UBN7+Q92769+Q9UQL6+Q8WUI4+Q9BY41+Q96DB2+P56524+Q9UKV0+Q969S8); details: HeLa, at 1 µM
HCT-116 [3] = experiment: Cell cycle arrest in human HCT116 cells assessed as accumulation at sub G1 phase after 24 hrs by propidium iodide staining-based flow cytometric analysis; type: functional
Procedure, shortened: (§1)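 HCT-116 cells seeded at 2 × 10^5 per well in six-well plates, treated 24 h with compound at 2.5, 5 or 10 μM alongside untreated control, then harvested, fixed in cold 70% ethanol and stained with PI solution (final 50 μg/mL PI, 0.1 mg/mL RNase A, 0.05% Triton X-100) for 40 min at 37 °C. Phase distribution read by flow cytometry.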

HCT-116 [4] = experiment: Cell cycle arrest in human HCT116 cells assessed as accumulation at G2/M phase at 10 uM after 24 hrs by propidium iodide staining-based flow cytometric analysis (reference value: 15.6%); type: functional; procedure, shortened: as §1
HCT-116 [5] = experiment: Cell cycle arrest in human HCT116 cells assessed as accumulation at S phase at 10 uM after 24 hrs by propidium iodide staining-based flow cytometric analysis (reference value: 36.3%); type: functional; procedure, shortened: as §1
HCT-116 [6] = experiment: Cell cycle arrest in human HCT116 cells assessed as accumulation at G1 phase at 10 uM after 24 hrs by propidium iodide staining-based flow cytometric analysis (reference value: 48.1%); type: functional; procedure, shortened: as §1
HCT-116 [7] = experiment: Cell cycle arrest in human HCT116 cells assessed as accumulation at sub G1 phase at 10 uM after 24 hrs by propidium iodide staining-based flow cytometric analysis relative to control; type: functional; procedure, shortened: as §1
HCT-116 [8] = experiment: Cell cycle arrest in human HCT116 cells assessed as accumulation at G2/M phase at 5 uM after 24 hrs by propidium iodide staining-based flow cytometric analysis (reference value: 15.6%); type: functional; procedure, shortened: as §1
HCT-116 [9] = experiment: Cell cycle arrest in human HCT116 cells assessed as accumulation at S phase at 5 uM after 24 hrs by propidium iodide staining-based flow cytometric analysis (reference value: 36.3%); type: functional; procedure, shortened: as §1
HCT-116 [10] = experiment: Cell cycle arrest in human HCT116 cells assessed as accumulation at G1 phase at 5 uM after 24 hrs by propidium iodide staining-based flow cytometric analysis (reference value: 48.1%); type: functional; procedure, shortened: as §1
HCT-116 [11] = experiment: Cell cycle arrest in human HCT116 cells assessed as accumulation at sub G1 phase at 5 uM after 24 hrs by propidium iodide staining-based flow cytometric analysis relative to control; type: functional; procedure, shortened: as §1
HCT-116 [12] = experiment: Cell cycle arrest in human HCT116 cells assessed as accumulation at G2/M phase at 2.5 uM after 24 hrs by propidium iodide staining-based flow cytometric analysis (reference value: 15.6%); type: functional; procedure, shortened: as §1
HCT-116 [13] = experiment: Cell cycle arrest in human HCT116 cells assessed as accumulation at S phase at 2.5 uM after 24 hrs by propidium iodide staining-based flow cytometric analysis (reference value: 36.3%); type: functional; procedure, shortened: as §1
HCT-116 [14] = experiment: Cell cycle arrest in human HCT116 cells assessed as accumulation at G1 phase at 2.5 uM after 24 hrs by propidium iodide staining-based flow cytometric analysis (reference value: 48.1%); type: functional; procedure, shortened: as §1
HCT-116 [15] = experiment: Cell cycle arrest in human HCT116 cells assessed as accumulation at sub G1 phase at 2.5 uM after 24 hrs by propidium iodide staining-based flow cytometric analysis relative to control; type: functional; procedure, shortened: as §1

| IC50 (MCF7) [µM] | IC50 (HeLa) [µM] | IC50 (HCT-116 [1]) [µM] | IC50 (Histone deacetylase) [µM] | inhibition [2] [%] | Structure (SMILES) | also measured |
| --- | --- | --- | --- | --- | --- | --- |
| 10 | 7.4 | 2.9 | 0.49 | 73.8 | O=C(CCCCCCCOc1ccc(-c2nc(N3CCOCC3)c3sccc3n2)cc1)NO | – |
| > 20 | 20 | > 20 | – | 40.6 | O=C(CCCCCCCCOc1cccc(-c2nc(N3CCOCC3)c3sccc3n2)c1)NO | – |
| 5.2 | 3 | 5.5 | – | 61.7 | O=C(CCCCCCOc1ccc(-c2nc(N3CCOCC3)c3sccc3n2)cc1)NO | – |
| 4.8 | 4 | 4 | 0.38 | 76.8 | O=C(CCCCCCOc1cccc(-c2nc(N3CCOCC3)c3sccc3n2)c1)NO | Activity (HCT-116 [3]): Dose-dependent effect; Activity (HCT-116 [4]): 26.5%; Activity (HCT-116 [5]): 20.8%; Activity (HCT-116 [6]): 50.3%; Activity (HCT-116 [7]): 44.5%; Activity (HCT-116 [8]): 31.4%; Activity (HCT-116 [9]): 18.9%; Activity (HCT-116 [10]): 49.7%; Activity (HCT-116 [11]): 42.2%; Activity (HCT-116 [12]): 16.8%; Activity (HCT-116 [13]): 15.2%; Activity (HCT-116 [14]): 68.1%; Activity (HCT-116 [15]): 30.5% |
| 18 | 19 | 10.1 | – | 25.4 | O=C(CCCCCCCCOc1ccc(-c2nc(N3CCOCC3)c3sccc3n2)cc1)NO | – |
| 9.9 | 2.4 | 12.2 | – | 18.7 | O=C(CCCCCOc1cccc(-c2nc(N3CCOCC3)c3sccc3n2)c1)NO | – |
| 11 | 11.9 | 6.1 | 0.61 | 72 | O=C(CCCCCCCOc1cccc(-c2nc(N3CCOCC3)c3sccc3n2)c1)NO | – |
| > 20 | 12 | 14 | – | 18.8 | O=C(CCCCCOc1ccc(-c2nc(N3CCOCC3)c3sccc3n2)cc1)NO | – |
